ChEMBL document CHEMBL5346886 (Eur J Med Chem, 2023)
The source made the active and inactive calls. The rule behind the calls is not given here.

Assays:
Murine hepatitis virus [1] = experiment: Potency index, ratio of GS-441524 EC50 to test compound EC50 for antiviral activity against Murine hepatitis virus-A59 infected in mouse L929 cells assessed as reduction in viral copy pre-infected with cell for 1 hrs followed by compound addition and measured after 48 hrs by RT-qPCR analysis; type: functional
Canine coronavirus = experiment: Antiviral activity against Canine coronavirus infected in CRFK cells assessed as reduction in viral copy pre-infected with cells for 1 hrs followed by compound addition and measured after 48 hrs by RT-qPCR analysis; type: functional, organism-based; settings: Alphacoronavirus 1, CRFK
How it was run: (§1)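 CRFK cells (CCoV, FIPV) or ST cells (TGEV) were grown in DMEM with 10% FBS at 37 °C, 5% CO2. At 80% confluence they were washed in serum-free medium and infected at MOI 0.01 for 1 h at 37 °C. Compounds were then added at 0.1–100 μmol/L, with DMSO as blank. After 48 h, cells and supernatants were analysed by qRT-PCR. Inhibition came from viral copy number, and EC50 from curve fitting.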

[2] = system: Feline infectious peritonitis virus; experiment: Antiviral activity against Feline infectious peritonitis virus infected in CRFK cells assessed as reduction in viral copy pre-infected with cells for 1 hrs followed by compound addition and measured after 48 hrs by RT-qPCR analysis; type: functional, organism-based; settings: Alphacoronavirus 1, CRFK; how it was run: as §1
[3] = Drug metabolism in Sprague-Dawley rat assessed as hydrolysis-mediated GS-441524 metabolite formation at 25 mg/kg, po administered as single dose and measured after 24 hrs by LC-MS/MS analysis; type: ADME, organism-based; settings: in vivo
How it was run: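 Male SD rats (n = 3), fasted 12 h, dosed intragastrically; jugular vein blood into EDTA-K2 tubes at 0.25, 0.5, 1, 2, 3, 4, 6, 8 and 24 h; plasma protein-precipitated with acetonitrile, filtered, analytes measured by LC/MS/MS; noncompartmental PK analysis; mean ± SD.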

[4] = Drug metabolism in Sprague-Dawley rat assessed as hydrolysis-mediated GS-441524 metabolite formation at 5 mg/kg, iv administered as single dose and measured after 24 hrs by LC-MS/MS analysis; type: ADME, organism-based; settings: in vivo
[5] = Drug metabolism in Sprague-Dawley rat assessed as hydrolysis-mediated ibuprofen metabolite formation at 5 mg/kg, iv administered as single dose and measured after 24 hrs by LC-MS/MS analysis; type: ADME, organism-based; settings: in vivo
[6] = Drug distribution in BALB/c mouse plasma assessed as hydrolyzed ibuprofen metabolite at 200 mg/kg, po administered as single dose and measured after 1 hrs by LC-MS/MS analysis; type: ADME, organism-based; settings: in vivo
[7] = Drug distribution in BALB/c mouse kidney assessed as hydrolyzed ibuprofen metabolite at 200 mg/kg, po administered as single dose and measured after 1 hrs by LC-MS/MS analysis; type: ADME, organism-based; settings: in vivo
[8] = Drug distribution in BALB/c mouse liver assessed as hydrolyzed GS-441524 metabolite at 200 mg/kg, po administered as single dose and measured after 1 hrs by LC-MS/MS analysis; type: ADME, organism-based; settings: in vivo
Murine hepatitis virus [9] = experiment: Antiviral activity against murine hepatitis virus-A59 infected in po dosed BALB/c mouse assessed as inhibition of viral replication in liver administered once daily one hour post infection and measured after 3 days by qRT-PCR analysis; type: functional, organism-based; settings: dose 10-200 mg/kg, time 3.0 day
How it was run: (§2)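 SPF male BALB/c mice aged 3–4 weeks were put under isoflurane and inoculated intranasally with 30 μL MHV-A59 (TCID50 = 10−7.125/100 μL) in PBS. Oral dosing once daily in 15% Cremophor EL/82.5% PBS/2.5% DMSO started at 1 hpi and ran for four days; groups had 12 mice. At 3 dpi, 4 mice per group were killed and lung and liver M-gene copies measured by qRT-PCR.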

Murine hepatitis virus [10] = experiment: Antiviral activity against murine hepatitis virus-A59 infected in po dosed BALB/c mouse assessed as inhibition of viral replication in lungs administered once daily one hour post infection and measured after 3 days by qRT-PCR analysis; type: functional, organism-based; settings: dose 10-200 mg/kg, time 3.0 day; how it was run: as §2
Murine hepatitis virus [11] = experiment: Antiviral activity against murine hepatitis virus-A59 infected in BALB/c mouse assessed as reduction in IL-1beta production in liver at 10 to 100 mg/kg, po administered once daily one hour post infection and measured after 3 days by ELISA analysis; type: functional, organism-based; settings: dose 10-100 mg/kg, time 3.0 day
How it was run: (§3)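 MHV-A59 was inoculated intranasally into male BALB/c mice (30 μL, TCID50 = 10−7.125/100 μL), with oral dosing once daily from 1 hpi for four days. At 3 dpi, 0.1 g lung or liver from 4 mice per group was homogenized in 0.9 mL water at 4 °C and centrifuged. Supernatant IFN-β was read by ELISA; TNF-α, IFN-γ, IL-1β, IL-6 and CXCL10 by multi-analyte kit, with OD 450 nm against standards.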

Murine hepatitis virus [12] = experiment: Antiviral activity against murine hepatitis virus-A59 infected in BALB/c mouse assessed as reduction in IFN-beta production in lungs at 200 mg/kg, po administered once daily one hour post infection and measured after 3 days by ELISA analysis; type: functional, organism-based; settings: time 3.0 day; how it was run: as §3
Murine hepatitis virus [13] = experiment: Antiviral activity against murine hepatitis virus-A59 infected in BALB/c mouse assessed as alleviation of interstitial pneumonia in lungs at 200 mg/kg, po administered once daily one hour post infection and measured after 3 days by H&E staining based analysis; type: functional, organism-based; settings: time 3.0 day
How it was run: (§4)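 In male BALB/c mice (3–4 weeks), MHV-A59 was given intranasally (30 μL, TCID50 = 10−7.125/100 μL). Oral dosing once daily in a Cremophor EL/PBS/DMSO vehicle began at 1 hpi and lasted four days. At 3 dpi, lungs and livers from 4 mice per group were fixed in zinc formalin and paraffin-embedded. Sections of about 4 μm were stained with H&E and examined at 200× and 400×.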

Murine hepatitis virus [14] = experiment: Antiviral activity against murine hepatitis virus-A59 infected in BALB/c mouse assessed as alleviation of thickened alveolar septa in lungs at 200 mg/kg, po administered once daily one hour post infection and measured after 3 days by H&E staining based analysis; type: functional, organism-based; settings: time 3.0 day; how it was run: as §4
Murine hepatitis virus [15] = experiment: Antiviral activity against murine hepatitis virus-A59 infected in BALB/c mouse assessed as remission of hepatocyte necrosis at 200 mg/kg, po administered once daily one hour post infection and measured after 3 days by H&E staining based analysis; type: functional, organism-based; settings: time 3.0 day; how it was run: as §4
Murine hepatitis virus [16] = experiment: Antiviral activity against murine hepatitis virus-A59 infected in BALB/c mouse model of acute liver injury assessed as reduction in plasma ALT level at 10 to 200 mg/kg, po administered once daily one hour post infection and measured after 3 days; type: functional, organism-based; settings: dose 10-200 mg/kg, time 3.0 day
How it was run: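 Male BALB/c mice were infected intranasally with MHV-A59 (30 μL, TCID50 = 10−7.125/100 μL) and dosed orally once daily from 1 hpi for four days in 15% Cremophor EL/82.5% PBS/2.5% DMSO. At 3 dpi, blood from 4 euthanized mice per group was left to clot at room temperature and centrifuged. Serum ALT and AST were measured on a clinical chemistry analyzer.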

Murine hepatitis virus [17] = experiment: Antiviral activity against murine hepatitis virus-A59 infected in BALB/c mouse assessed as reduction in mortality at 10 to 200 mg/kg, po administered once daily one hour post infection and measured after 23 days; type: functional, organism-based; settings: dose 10-200 mg/kg, time 23.0 day
How it was run: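 After intranasal MHV-A59 inoculation (30 μL, TCID50 = 10−7.125/100 μL), 3–4-week-old male BALB/c mice received oral drug or vehicle once daily from 1 hpi for four days, 12 per group. The remaining mice were monitored daily for body weight, clinical signs and death until 23 dpi; survival curves were plotted.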

With CC(C)Cc1ccc(C(C)C(=O)OC[C@H]2O[C@@](C#N)(c3ccc4c(N)ncnn34)[C@H](O)[C@@H]2O)cc1 (stereo partly drawn) the “Ratio EC50” value (Murine hepatitis virus [1]) was 8, the EC50 (Canine coronavirus) was 1.41 µM and the EC50 [2] was 7.34 µM. For the same compound, the Drug metabolism [3] was “Metabolite_Detected”, the Drug metabolism [4] was “Metabolite_Detected” and the Drug metabolism [5] was “Metabolite_Detected”. For the same compound, the Drug uptake [6] was “Active”, the Drug uptake [7] was “Active” and the Drug uptake [8] was “Active”. The Activity (Murine hepatitis virus [9]) was “Dose-Dependent Effect”, the Activity (Murine hepatitis virus [10]) was “Dose-Dependent Effect” and the Activity (Murine hepatitis virus [11]) was “Active”. For the same compound, the Activity (Murine hepatitis virus [12]) was “Active”, the Activity (Murine hepatitis virus [13]) was “Active” and the Activity (Murine hepatitis virus [14]) was “Active”. For the same compound, the Activity (Murine hepatitis virus [15]) was “Active”, the Activity (Murine hepatitis virus [16]) was “Active” and the Activity (Murine hepatitis virus [17]) was “Active”.
